# Test results: PMC9134932 (CNS Oncology, 2022)
# Where “and” joins values, the source holds several entries; their conditions need not be identical. Equal values may be shown once. Read-outs that look alike come from different tables or passages of the source. Marks after values point to notes of the source that are not given here.
# Legend:
# [1] = PK of WP1066 in human plasma; assay type: in vivo; conditions: 1-8 mg/kg oral
# [2] = test system: genetically engineered murine models of gliomas; conditions: p < 0.01; cited from earlier work
# GL261 glioma model = conditions: cited from earlier work
# PBMCs = test: Immune monitoring of patient PBMCs; assay type: in vivo, human; conditions: for Th1 to Th2 ratio: % CD3+ CD4+ IFN-γ+ divided by % CD3+ CD4+ IL-4+ T cells; for Cytotoxic CD8 to Treg ratio: % CD3+ CD8+ IFN-γ+ divided by % CD3+ CD4+ CD25+ Foxp3+ cells
# In short: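 PBMCs were taken at C1D1 0 and 4 h, C1D2 0 h, and C1D8 0 and 4 h, then isolated from heparinised blood on Ficoll 1077. Cells were held 4–5 h at 37°C in T cell medium with protein transport inhibitor, Fc-blocked 15 min on ice, and given fixable viability dye 30 min at 4°C. Surface staining, fix/perm and intracellular staining followed, then flow cytometry. Th1:Th2 = %CD3+CD4+IFN-γ+ / %CD3+CD4+IL-4+. CD8:Treg = %CD3+CD8+IFN-γ+ / %CD3+CD4+CD25+FoxP3+.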
# [3] = i.v. 40 mg/kg, no reference given, cited from earlier work
# [4] = no reference given, cited from earlier work
# [5] = test system: patients with recurrent malignant glioma; test: Phase I dose escalation; assay type: in vivo, human
# In short: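 Dose assignment used accelerated titration, then 3 + 3. Planned levels were 1, 2, 4, 8 and 16 mg/kg, given BID on Mon/Wed/Fri for 2 weeks per 28-day cycle, as an oral suspension. Toxicity was assessed at baseline and before each cycle, graded by CTCAE v4.0. Dose was held for grade II toxicity and cut by 30% or one level for grade III. DSMB approval was required before each cohort change.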
# [6] = three weeks after the last administration; range: 0.52-4.0; no reference given; cited from earlier work
# [7] = test system: recurrent glioblastoma (GBM); test: Clinical outcome: PFS, OS, MRI response; assay type: in vivo, human
# In short: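 Oral dosing as weight-based powder reconstituted into a liquid suspension just before intake, BID on Mon/Wed/Fri for 2 weeks of each 28-day cycle, for up to 12 cycles or until progression. MRI at baseline, then about every 2–3 months, scored by iRANO on FLAIR and post-contrast T1WI. Intention-to-treat population. Kaplan–Meier estimates of PFS and OS, with OS counted from initial diagnosis.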
# [8] = test system: immune modulatory effects; conditions: cited from earlier work
# p-STAT3 (Y705) in PBMCs = test: Intracellular p-STAT3 staining of patient PBMCs by flow cytometry; assay type: in vivo, human
# In short: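 Blood was processed at once because the p-STAT3 signal decays ex vivo. Ficoll-isolated PBMCs (6 × 10^6 in PBS) were fixed in 2% paraformaldehyde (final) for 10 min at 37°C, then permeabilised in ice-cold 90% methanol for 30 min. Staining was PE-anti-p-STAT3 (Y705) for 1 h at RT, in duplicate wells, with duplicate isotype-control wells and one unstained well. Duplicate specimens were run in parallel. Read-out was % p-STAT3+ PBMCs by flow cytometry versus baseline (0 h); paired t-test.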
# glioma cancer cells = conditions: read-out: direct IC50 of glioma cancer cells; cited from earlier work
# [9] = test system: established intracerebral melanoma; conditions: versus 0% of vehicle control mice (p = 0.0076); cited from earlier work
# [10] = 1 mg/kg, C1D1 0 h (baseline before first dose)
# [11] = 2 mg/kg, C1D1 0 h (baseline before first dose)
# [12] = 4 mg/kg, C1D1 0 h (baseline before first dose)
# [13] = 8 mg/kg, C1D1 0 h (baseline before first dose)
# [14] = count in enrolled patient population (n = 8), all dose levels
# [15] = sum over all toxicities, enrolled patient population (n = 8)
compound,measurement,setting,value
C[C@H](NC(=O)/C(C#N)=C/c1cccc(Br)n1)c1ccccc1 [WP1066],dose dependence of Cmax,[1],dose dependent increase in the Cmax
same,increase in median survival time,[2],55.5%
same,therapeutic effect in combination with radiation therapy,"GL261 glioma model; GL261 glioma model, lost in immune-incompetent animals",long-term survivors and enhanced median survival time relative to monotherapy
same,therapeutic effect as monotherapy,"GL261 glioma model; preclinical murine studies, 60 mg/kg",failed to demonstrate any therapeutic effect
same,% IFN-γ+ CD8 T cells,PBMCs; [10],8.3%
same,% of FoxP3 Tregs,PBMCs; [10],6.9%
same,Th1 to Th2 ratio,"PBMCs; 1 mg/kg, C1D1 0 h (baseline)",0.3
same,Cytotoxic CD8 to Treg ratio,"PBMCs; 1 mg/kg, C1D1 0 h (baseline)",1.2
same,% IFN-γ+ CD8 T cells,"PBMCs; 1 mg/kg, C1D8 4 h",45.3%
same,% of FoxP3 Tregs,"PBMCs; 1 mg/kg, C1D8 4 h",3.9%
same,Th1 to Th2 ratio,"PBMCs; 1 mg/kg, C1D8 4 h",1.0
same,Cytotoxic CD8 to Treg ratio,"PBMCs; 1 mg/kg, C1D8 4 h",11.7
same,% IFN-γ+ CD8 T cells,PBMCs; [11],8.8%
same,% of FoxP3 Tregs,PBMCs; [11],8.8%
same,% IFN-γ+ CD8 T cells,"PBMCs; 2 mg/kg, C1D8 4 h",7.0%
same,% of FoxP3 Tregs,"PBMCs; 2 mg/kg, C1D8 4 h",7.6%
same,Th1 to Th2 ratio,"PBMCs; 2 mg/kg, C1D8 4 h",0.5
same,Cytotoxic CD8 to Treg ratio,"PBMCs; 2 mg/kg, C1D8 4 h",0.9
same,% IFN-γ+ CD8 T cells,PBMCs; [12],4.6% and 0.9% and 4.0%
same,% of FoxP3 Tregs,PBMCs; [12],5.3^§ % and 4.9% and 4.0%
same,% of FoxP3 Tregs,"PBMCs; 4 mg/kg, C1D8 4 h",8.4% and 5.9%
same,% IFN-γ+ CD8 T cells,PBMCs; [13],27.4% and 31.7%
same,% of FoxP3 Tregs,PBMCs; [13],3.7% and 2.4% and 6.9%
same,Cytotoxic CD8 to Treg ratio,"PBMCs; 8 mg/kg, C1D1 0 h (baseline)",7.4 and 4.6
same,% IFN-γ+ CD8 T cells,"PBMCs; 8 mg/kg, C1D8 4 h",3.6% and 0.1%
same,% of FoxP3 Tregs,"PBMCs; 8 mg/kg, C1D8 4 h",5.4% and 2.1% and 5.8%
same,Th1 to Th2 ratio,"PBMCs; 8 mg/kg, C1D8 4 h",2.4 and 1.8
same,FoxP3+ Tregs in PBMCs versus baseline,PBMCs; after 172 h of treatment,not significantly altered
same,mean concentration within the brain,[3]; at 15 min,162 µM
same,mean concentration within the brain,[3]; at 6 h,6 µM
same,oral bioavailability,[4]; methylcellulose-based oral nanoparticle formulation,approximately 30%
same,mean peak plasma concentration,[4]; preclinical dose of 40 mg/kg,4.31 µM
same,hematological events such as thrombocytopenia or lymphopenia,"[5]; 8 patients, 1-8 mg/kg",no significant hematological events
same,treatment-related deaths,"[5]; 8 patients, 1-8 mg/kg",No treatment-related deaths occurred
same,"patients with the most common adverse event, grade 1 nausea and diarrhea","[5]; 8 patients, all dose levels",50%
same,"Alanine aminotransferase increased, Grade 1",[5]; [14],1
same,"Alanine aminotransferase increased, Grade 2",[5]; [14],1
same,"Cardiac disorders, other-sinus rhythm probable left atrial enlargement, Grade 1",[5]; [14],1
same,"Cholesterol high, Grade 1",[5]; [14],1
same,"Creatinine increase, Grade 1",[5]; [14],1
same,"Diarrhea, Grade 1",[5]; [14],4
same,"Diarrhea, Grade 2",[5]; [14],1
same,"Gastrointestinal disturbance, Grade 1",[5]; [14],1
same,"Heartburn, Grade 1",[5]; [14],1
same,"Lymphocyte count decrease, Grade 1",[5]; [14],1
same,"Lymphocyte count decrease, Grade 2",[5]; [14],3
same,"Lymphocyte count decrease, Grade 3",[5]; [14],0
same,"Lymphocyte count decrease, Grade 4",[5]; [14],0
same,"Lymphocyte count decrease, Grade 5",[5]; [14],0
same,"Nausea, Grade 1",[5]; [14],4
same,"Neutrophil count decreased, Grade 1",[5]; [14],2
same,"Neutrophil count decreased, Grade 2",[5]; [14],0
same,"Neutrophil count decreased, Grade 3",[5]; [14],0
same,"Neutrophil count decreased, Grade 4",[5]; [14],0
same,"Neutrophil count decreased, Grade 5",[5]; [14],0
same,"Platelet count decrease, Grade 1",[5]; [14],1
same,"Platelet count decrease, Grade 2",[5]; [14],0
same,"Platelet count decrease, Grade 3",[5]; [14],0
same,"Platelet count decrease, Grade 4",[5]; [14],0
same,"Platelet count decrease, Grade 5",[5]; [14],0
same,"Vomiting, Grade 1",[5]; [14],1
same,"White blood cell decrease, Grade 1",[5]; [14],3
same,"White blood cell decrease, Grade 2",[5]; [14],1
same,"White blood cell decrease, Grade 3",[5]; [14],0
same,"White blood cell decrease, Grade 4",[5]; [14],0
same,"White blood cell decrease, Grade 5",[5]; [14],0
same,tolerability of the oral formulation,"[5]; dose level 4 (8 mg/kg), all three subjects",oral aversion to the formulation
same,"Total toxicities, Grade 2",[5]; [15],6
same,"Total toxicities, Grade 3",[5]; [15],0
same,"Total toxicities, Grade 4",[5]; [15],0
same,"Total toxicities, Grade 5",[5]; [15],0
same,concentration within orthotopic brain tumors,[6],2.3 µM
same,6-month PFS (PFS6) rate,[7]; 8 patients,0%
same,longest response duration,[7]; 8 patients,exceeded 3.25 months
same,estimated 1-year OS rate,"[7]; Kaplan-Meier, 8 patients",100%
same,median overall survival (OS),"[7]; from the time of the initial diagnosis, 95% CI: 22.5 months-NA months",25 months
same,Survival weeks,[7]; individual patient at 1 mg/kg,Alive
same,Survival weeks,[7]; individual patient at 2 mg/kg,65 weeks
same,Survival weeks,"[7]; individual patients at 4 mg/kg, 4 mg/kg",108 weeks and 109 weeks and 194 weeks
same,Survival weeks,"[7]; individual patients at 8 mg/kg, 8 mg/kg",115 weeks and 98 weeks and Alive
same,concentration at which immune modulatory effects start,[8],around 0.1 μM
same,% of p-STAT3+ PBMC,p-STAT3 (Y705) in PBMCs; [10],39.9%
same,% of p-STAT3+ PBMC,"p-STAT3 (Y705) in PBMCs; 1 mg/kg, C1D1 4 h",33.4%
same,% of p-STAT3+ PBMC,"p-STAT3 (Y705) in PBMCs; 1 mg/kg, C1D2 0 h",31.8%
same,% of p-STAT3+ PBMC,"p-STAT3 (Y705) in PBMCs; 1 mg/kg, C1D8 0 h",19.3%
same,% of p-STAT3+ PBMC,"p-STAT3 (Y705) in PBMCs; 1 mg/kg, C1D8 4 h",15.7%
same,% of p-STAT3+ PBMC,p-STAT3 (Y705) in PBMCs; [11],38.1%
same,% of p-STAT3+ PBMC,"p-STAT3 (Y705) in PBMCs; 2 mg/kg, C1D1 4 h",33.8%
same,% of p-STAT3+ PBMC,"p-STAT3 (Y705) in PBMCs; 2 mg/kg, C1D2 0 h",31.5%
same,% of p-STAT3+ PBMC,"p-STAT3 (Y705) in PBMCs; 2 mg/kg, C1D8 0 h",27.6%
same,% of p-STAT3+ PBMC,"p-STAT3 (Y705) in PBMCs; 2 mg/kg, C1D8 4 h",34.8%
same,% of p-STAT3+ PBMC,p-STAT3 (Y705) in PBMCs; [12],35.0% and 27.8% and 35.9%
same,% of p-STAT3+ PBMC,"p-STAT3 (Y705) in PBMCs; 4 mg/kg, C1D1 4 h",28.2% and 30.9% and 36.0%
same,% of p-STAT3+ PBMC,"p-STAT3 (Y705) in PBMCs; 4 mg/kg, C1D2 0 h",26.9% and 29.7% and 45.8%
same,% of p-STAT3+ PBMC,"p-STAT3 (Y705) in PBMCs; 4 mg/kg, C1D8 0 h",37.7% and 27.3%
same,% of p-STAT3+ PBMC,"p-STAT3 (Y705) in PBMCs; 4 mg/kg, C1D8 4 h",22.7% and 21.1% and 35.3%
same,lowest dose with p-STAT3 suppression in peripheral blood (PBMCs),"p-STAT3 (Y705) in PBMCs; oral BID, longitudinal administration",1 mg/kg
same,IC50,glioma cancer cells,2 to 5 µM
same,animals surviving long term,[9],80%
